Compound activity deposited in PubChem BioAssay by Johns Hopkins Ion Channel Center.
Shown are actives, neighbours in structure and some others; about 3.7% of the full set was active somewhere.
KCNQ1 block: blocks the human KCNQ1 potassium channel. P51787. CHO-K1 KCNQ1, FluxOR thallium flux fluorescence; stronger effect = higher value. B-score at 10 µM. hit rate 1.3% among 310,000;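 active = compounds whose thallium flux B-score, printed positive for inhibition, exceeds three library SD while starting fluorescence stays within three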;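 note: channel opened by potassium depolarization with thallium stimulus after 20 min compound exposure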
KCNQ1 act: potentiators or activators of human KCNQ1 potassium channel; AID 2648; hit rate 0.35% among 310,000; CHO-K1 KCNQ1, thallium flux FluxOR fluorescence; stronger effect = higher value; B-score at 10 µM; P51787;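 active = fluorescence ratio B-score, a plate-corrected score, at least three library SD, with initial intensity B-score within 5 SD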
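assay system = CHO-K1 cells stably expressing KCNQ1 | medium = assay buffer, equal DMSO in all wells | timing = 37 °C overnight plating, 90-min dark dye load, 20-min compound pretreatment | measured by = kinetic FluxOR thallium fluorescence, 10-s 1-Hz baseline, 110-s post-stimulus read | measure = fluorescence change relative to baseline, converted to B score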
KCNK9 block: human KCNK9 channel inhibition; HEK293 KCNK9, FluxOR thallium flux fluorescence; stronger effect = lower value; hit rate 1.2% among 310,000; AID 488922; B-score at 10 µM; Q9NPC2;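 active = ratio B-score over 3 SD below the library mean, with starting fluorescence within 5 SD of its mean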;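 note: negative B-score means less thallium flux so channel inhibition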
hERG protect: hERG (human) protection from proarrhythmic block; hit rate 0.51% among 310,000; activation (rescue from dofetilide block), less the hit threshold, % at 10 µM; CHO-hERG, FluxOR thallium flux, dofetilide IC70 present; Q12809;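 active = activation above the mean of controls blocked by dofetilide plus 5 SD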;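 note: thallium influx through hERG after potassium depolarization seen as dye fluorescence rise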
KCNK3 block: human KCNK3 channel inhibition, primary screen; O14649; CHO-KCNK3 thallium flux, FluxOR fluorescence; stronger effect = lower value; B-score at 10 µM; hit rate 0.84% among 340,000;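 active = B-score under library mean minus 4 SD, starting fluorescence ratio at most library mean plus 5 SD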;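 note: more negative B-score means stronger inhibition of thallium flux through KCNK3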
Target sequence (O14649 whole entry, looked up): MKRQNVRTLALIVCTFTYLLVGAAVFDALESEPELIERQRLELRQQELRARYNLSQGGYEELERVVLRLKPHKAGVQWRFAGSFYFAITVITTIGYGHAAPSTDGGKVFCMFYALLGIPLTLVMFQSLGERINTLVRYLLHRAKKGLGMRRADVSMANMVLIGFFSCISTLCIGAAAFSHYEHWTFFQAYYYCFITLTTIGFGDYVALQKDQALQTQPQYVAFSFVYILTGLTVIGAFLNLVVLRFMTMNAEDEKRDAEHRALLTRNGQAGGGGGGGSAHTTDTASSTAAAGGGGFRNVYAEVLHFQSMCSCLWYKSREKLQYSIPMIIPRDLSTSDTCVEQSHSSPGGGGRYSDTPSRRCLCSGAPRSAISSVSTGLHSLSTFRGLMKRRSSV
Kir21 inh: inhibitors of mouse Kir2.1 inward-rectifier potassium channel; P35561; HEK293-Kir2.1, FluxOR thallium flux fluorescence; stronger effect = lower value; B-score at 10 µM; hit rate 0.85% among 310,000;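 active = fluorescence ratio B-score at or below minus 3 SD of library scores, with starting-brightness B-score within 2 SD, cut at about -4.2 in these data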;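 note: channel flux triggered by added potassium and thallium sulfate stimulus; B-score of peak minus minimum fluorescence over baseline after thallium stimulus; more negative B-score means stronger Kir2.1 block with less thallium influx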
KCNK9 block conf: human KCNK9 inhibitor confirmation; shares compounds with KCNK9 block; hit rate 43% among 4,900; HEK293 KCNK9 cells, FluxOR thallium flux fluorescence; inhibition, % at 10 µM;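 active = thallium signal inhibited by more than 5 SD of the compound-free buffer control wells, on both duplicate plates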;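 note: 0% = assay buffer control wells without compound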
Kir21 sel: mouse Kir2.1 off-target activity of KCNK9 modulators. hit rate 4% among 4,900. shares compounds with KCNK9 block. Kir2.1 cells, FluxOR thallium flux fluorescence. inhibition, % at 10 µM;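 active = thallium signal drop more than 5 SD beyond the mean of the no-compound control wells, seen in both duplicate plates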;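 note: signal is fluorescence rise after thallium addition divided by baseline fluorescence; plate controls were assay buffer only for no effect and full block by chlorpromazine control for full effect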
KCNK9 uninduced: non-induced cell nonspecific activity of KCNK9 modulators. inhibition, % at 10 µM. shares compounds with KCNK9 block. hit rate 40% among 4,900. non-induced KCNK9-HEK293, FluxOR thallium flux. AID 492997;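 active = thallium signal drop beyond 5 SD of the untreated control mean, on both duplicate plates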;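 note: plate controls were buffer only IC0 wells for no effect and SID17386958 at its maximal inhibitory level for full effect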
* marks the source's active call; other numbers are inactive results; i = inactive; / = no result shown; ! = not active in a repeat.

SMILES | KCNQ1 block | KCNQ1 act | KCNK9 block | hERG protect | KCNK3 block | Kir21 inh | KCNK9 block conf | Kir21 sel | KCNK9 uninduced
C=C1CCC2C(C)(C)[C@H](O)CC[C@@]2(C)[C@@H]1COc1cc(=O)oc2ccccc12 (some centres undefined) | i | i | -13* | -19 | i | 0.3 | 60%* | i | 26%*
CCCCN(C(=O)CC1CCCC1)c1c(N)n(CCCC)c(=O)[nH]c1=O | / | / | / | / | i | / | / | / | /
CN(CC(=O)Nc1ccc(F)c(F)c1F)C(=O)c1ccc2c(c1)S(=O)(=O)N=C1CCCCCN12 | i | i | i | -7 | i | 1.2 | / | / | /
O=C(O)c1cc(S(=O)(=O)N2CCCCC2)ccc1N1CCCC1 | / | / | / | / | i | / | / | / | /
Cc1oc(-c2ccccc2Cl)nc1Cn1cccc1C1=NC(c2ccccc2)CO1 (centres undefined) | 6* | i | -13* | -6 | i | -2 | 54%* | i | 52%*
c1ccc(CNc2ccccn2)cc1 | i | i | i | -2 | i | -0.25 | / | / | /
CCc1ccc(N(CC)C(=O)c2ccc3c(Cl)c4c(nc3c2)CCC4)cc1 | i | i | i | -11 | i | 1.8 | i | i | 27%*
O=c1[nH]cc(N=Cc2cc([N+](=O)[O-])ccc2O)c(=O)[nH]1 | i | i | i | -14 | / | -0.46 | / | / | /
CCCCCCCCCCOC(=O)Cn1c(COc2ccc(OC)cc2)[n+](C)c2ccccc21 | 10* | i | -17* | -29 | i | -8.6* | 70%* | 75%* | 33%*!
CSc1ccc(C(=O)C2CCCN(C(=O)c3ccsc3)C2)cc1 (centres undefined) | i | i | i | -14 | i | 1.2 | i | i | i
CCOC(=O)/C=C1\CN(C(C)c2ccccc2)S(=O)(=O)c2ccccc21 (centres undefined) | i | i | i | -11 | i | -2.9 | / | / | /
COc1ccc(-n2c(SCCC#N)nnc2-c2cc(Cl)ccc2OC)cc1Cl | i | i | -11* | -16 | i | -0.37 | 29%* | i | 41%*
Cc1cc(C)c(NC(=O)CSc2nnc(SCC(=O)Nc3c(C)cc(C)cc3C)n2N)c(C)c1 | i | i | i | -10 | i | -0.19 | / | / | /
Cc1nn2c(NCc3ccccn3)cc(C(C)C)nc2c1-c1ccccc1 | i | i | i | -7 | i | 0.63 | / | / | /
S=C(Nc1ccccc1)Nc1ccc(OCc2ccccc2)cc1 | i | i | i | -12 | i | 1 | / | / | /
O=C(O)c1ccc(-c2ncc[nH]2)cc1 | i | i | i | -2 | i | 1.7 | / | / | /
CC(=O)c1ccc(C(=O)N2CCCC(CO)(Cc3ccccc3C)C2)s1 (centres undefined) | i | i | i | -9 | i | -0.24 | / | / | /
CCCCN(C(=O)C1CC(=O)N(CCc2ccc(OC)c(OC)c2)C1)c1c(N)n(CCCC)c(=O)[nH]c1=O (centres undefined) | i | i | i | -14 | i | 0.82 | / | / | /
COc1ccc(CNC(=O)CN(c2ccc(C)cc2)S(=O)(=O)c2c(C)noc2C)cc1 | i | i | i | -4 | i | -0.41 | / | / | /
CC(=O)c1ccc(-c2cccc([C@H]3[C@@H]4C=CC[C@@H](C)[C@@H]4C(=O)N3Cc3ccccc3)c2)cc1 | / | / | / | / | i | / | / | / | /
CCCSc1nc(=S)n(Cc2ccccc2)c(C)c1C(C)=O | i | i | -13* | -5 | i | 1.5 | 66%* | i | i
Cc1ccc2c(c1)N(C(=O)CCC(=O)NCc1cccc(Br)c1)CC(C)O2 (centres undefined) | i | i | i | -15 | i | -0.02 | i | i | i
COc1ccc(OC)c(S(=O)(=O)NC(N)=NCCc2ccccc2)c1 | i | i | i | -8 | i | -1.1 | / | / | /
Cn1cccc1-c1cc(C(=O)N/N=C/c2cccc(O)c2)[nH]n1 | i | i | i | -12 | i | 1.3 | / | / | /
COc1ccccc1/C=N/NC(=O)CSc1cc(C)nc2ccccc12 | i | i | i | -11 | i | -0.06 | / | / | /
SMILES | KCNQ1 block | KCNQ1 act | KCNK9 block | hERG protect | KCNK3 block | Kir21 inh | KCNK9 block conf | Kir21 sel | KCNK9 uninduced
COCc1ccc(C(=O)N2CCCC(Nc3ccc4c(c3)OCCO4)C2)o1 (centres undefined) | i | i | i | -11 | i | 1.5 | i | i | i
CCOC(=O)c1c(NC(=S)Nc2ccccc2)sc2c1CC(C)(C)SC2 | 8* | i | -9.1* | -2 | i | 0.03 | i | i | 33%*
O=C1c2cccc(OCc3ccc(F)cc3)c2CCN1Cc1ccccc1 | i | i | -11* | -8 | i | -0.71 | 70%* | i | 48%*
COc1ccc(CNC(=O)CN(c2cc(C)cc(C)c2)S(=O)(=O)c2c(C)noc2C)cc1 | i | i | -8.6* | -6 | i | -2 | i | i | i
Cc1ccc(-c2csc3ncnc(SCC(=O)NCc4ccc5c(c4)OCO5)c23)cc1 | i | i | i | -3 | i | 0.58 | / | / | /
Nc1nnc(C(c2ccccc2)c2ccccc2)s1 | i | i | i | -8 | i | -2.1 | / | / | /
COC(=O)c1ccc(Oc2nc(C)cc(Oc3ccccc3)n2)cc1 | i | i | i | -11 | i | 0.54 | i | i | i
Cc1nc2sc(C(c3ccc(F)cc3)N3CCN(C(=O)c4ccco4)CC3)c(O)n2n1 (centres undefined) | i | i | i | -2 | i | -2.6 | / | / | /
Cc1ccc(Cl)c(N/C=C/C(=O)c2ccccc2)c1 | i | i | -15* | -1 | i | -0.44 | 70%* | i | 38%*
CC(=O)N(C)c1ccc(NC(=O)C(Sc2ccccc2)c2ccccc2)cc1 (centres undefined) | i | i | i | -10 | i | -1.2 | / | / | /
O=C(Nc1nccs1)c1ccc(N2CCOCC2)c([N+](=O)[O-])c1 | i | i | i | -7 | i | -0.41 | / | / | /
Cn1nc(-c2ccccc2)c(CN2CCN(c3ncccn3)CC2)c1Cl | i | i | i | -5 | i | -2.7 | i | i | i
CCCCOc1ccc(C(=O)NCC(=O)NCC(c2ccc(OC)cc2)N2CCCC2)cc1 (centres undefined) | i | i | i | -22 | i | 0.04 | / | / | /
Cc1ccccc1N1CCN(CCCN2C(=O)CC(=C(c3ccccc3)c3ccccc3)C2=O)CC1 | i | i | i | -11 | i | 1.8 | i | i | i
NC(=O)c1nsc(C(=O)N(c2ccc(Cl)cc2)C(C(=O)NCC2CCCO2)c2cccs2)c1N (centres undefined) | i | i | i | -5 | i | 0.01 | / | / | /
COc1cccc(C(=O)N2C(C(=O)O)CSC2c2ccccc2Cl)c1 (centres undefined) | i | i | i | -3 | i | 0.67 | / | / | /
